Measurements taken from article PMC3983359 (Journal of Medicinal Chemistry, 2014).
Converted amounts (≈) assume the structure as drawn. Where a name gives a salt, the structure may show the parent alone. Peptide text beside a SMILES is read from it. * marks the point of attachment. βNA = c1ccc2cc(N*)ccc2c1

How the values were obtained:
[1] = biological target: T1, B. subtilis Sfp-PPTase (Bacillus subtilis, UniProt P39135); test: Sfp-PPTase qHTS assay; assay type: biochemical; settings: for Sfp-PPTase inhibitory activity in words: SAR discussion; for IC50 ± SD: triplicate
T1 sequence (P39135 1-224): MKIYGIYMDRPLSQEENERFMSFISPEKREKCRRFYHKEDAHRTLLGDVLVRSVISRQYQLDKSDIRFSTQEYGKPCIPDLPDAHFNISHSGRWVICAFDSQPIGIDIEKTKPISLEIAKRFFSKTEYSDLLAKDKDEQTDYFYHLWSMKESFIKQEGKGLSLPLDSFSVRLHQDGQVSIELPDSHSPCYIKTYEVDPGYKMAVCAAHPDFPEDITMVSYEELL

[2] = system: B. subtilis (HM489); test: B. subtilis HM489 antibacterial assay; assay type: cell-based, Bacillus subtilis; settings: cellular ATP content, Bac-Titer Glo
[3] = system: B. subtilis; test: MIC determination, broth dilution, B. subtilis; assay type: cell-based, Bacillus subtilis; settings: Bacillus subtilis
Procedure, shortened: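 Bacterial MIC followed NCCLS M07 broth microdilution. Test compound in DMSO (1 μL) added to 50 μL cation-adjusted Mueller Hinton II broth, then ~1 × 10^3 cfu from overnight liquid culture. Incubated at 30–37 °C for 16–20 h. MIC taken as the first well without visible growth. For imaging, 0.7% w/v resazurin (10 μL) added, then 4 h at 37 °C.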

[4] = system: B. subtilis 168; test: Membrane damage assessment; assay type: cell-based, Bacillus subtilis; settings: 15 min incubation, up to 10-fold MIC, Syto9/propidium iodide
Procedure, shortened: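 B. subtilis membrane integrity assessed by fluorescence microscopy with Syto9, which stains all cells, and propidium iodide, which enters only compromised cells. […] Stained cells were counted.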

[5] = system: S. aureus BK2395 (PFGE USA500); test: Mouse model of S. aureus septicemia; assay type: in vivo; settings: 55 30 mpk, vancomycin 50 mpk; 4, 24, 48 hours post infection
[6] = system: HepG2 cells; test: HepG2 cytotoxicity counterscreen; assay type: cell-based, human; settings: cellular ATP content, CellTiter-Glo, 48 hr
[7] = system: E. coli BW25113; test: Checkerboard synergy experiment with PAβN; assay type: cell-based, Escherichia coli; settings: top concentrations tested
Procedure, shortened: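 Checkerboard broth dilution in E. coli BW25113 combining test compound with PAβN over concentration grids. Resazurin added (10 μL, 0.7% w/v) and incubated a further 4 h at 37 °C; purple wells scored as no metabolically active bacteria. At each test-compound concentration, the lowest PAβN concentration halting growth was recorded. FIC index was estimated as combined potency relative to the single components.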

[8] = biological target: T2, Sfp-PPTase (Bacillus subtilis, UniProt P39135); test: Rescue-by-dilution reversibility experiment; assay type: biochemical; settings: 100-fold dilution from conditions producing 90% inhibition
T2 sequence (P39135 1-224): T1 sequence (P39135 1-224)

[9] = biological target: T3, human PPTase (Homo sapiens, UniProt Q9NRN7); test: Gel-based PPTase assay with the human enzyme; assay type: biochemical; settings: concentrations up to 125 μM
T3 sequence (Q9NRN7 1-309): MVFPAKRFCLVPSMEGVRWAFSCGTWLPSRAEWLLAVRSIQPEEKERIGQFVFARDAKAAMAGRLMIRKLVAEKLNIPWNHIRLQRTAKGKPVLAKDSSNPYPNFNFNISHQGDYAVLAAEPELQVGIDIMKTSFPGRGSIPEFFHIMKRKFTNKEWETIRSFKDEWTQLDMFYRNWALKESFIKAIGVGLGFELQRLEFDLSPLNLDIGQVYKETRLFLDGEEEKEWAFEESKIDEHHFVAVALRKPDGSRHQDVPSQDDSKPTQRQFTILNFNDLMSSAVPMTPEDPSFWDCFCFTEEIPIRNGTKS

## Cc1ccnc(NC(=S)NCCNc2cccc(C(F)(F)F)c2)c1 [Compound 58]
[1]
  Sfp-PPTase inhibitory activity in words: lost all activity
[1]; Table 3, HTS assay
  IC50 ± SD: inactive

## Cc1ccnc(NC(=O)N2CCN(c3cccc(C(F)(F)F)c3)CC2)c1 [Compound 12, N-(4-Methylpyridin-2-yl)-4-(3-(trifluoromethyl)phenyl)piperazine-1-carboxamide Trifluoroacetate]
[2]
  B. subtilis (HM489) IC50: inactive
[1]; Table 1, HTS assay
  IC50 ± SD: inactive
[1]; Table 4, HTS assay
  Sfp-PPTase IC50: inactive

## O=C(N[C@H](CO)[C@H](O)c1ccc([N+](=O)[O-])cc1)C(Cl)Cl [Chloramphenicol]
[3]
  MIC: ~2 µg/mL (≈ 6.19 µM)
[4]
  bacterial cell membrane integrity: continued cellular viability

## Cc1ccnc(NC(=N)N2CCN(c3cccc(C(F)(F)F)c3)CC2)c1 [Compound 13]
[1]; Table 1, HTS assay
  IC50 ± SD: inactive

## FC(F)(F)c1cccc(N2CCN(C(=S)Nc3cc(C(F)(F)F)ccn3)CC2)c1 [Compound 4]
[1]; Table 1, HTS assay
  IC50 ± SD: inactive

## CN[C@H](CC(C)C)C(=O)N[C@H]1C(=O)N[C@@H](CC(N)=O)C(=O)N[C@H]2C(=O)N[C@H]3C(=O)N[C@H](C(=O)N[C@H](C(=O)O)c4cc(O)cc(O)c4-c4cc3ccc4O)[C@H](O)c3ccc(c(Cl)c3)Oc3cc2cc(c3O[C@@H]2O[C@H](CO)[C@@H](O)[C@H](O)[C@H]2O[C@H]2C[C@](C)(N)[C@H](O)[C@H](C)O2)Oc2ccc(cc2Cl)[C@H]1O [vancomycin, reference compound]
[5]
  survival in mouse sepsis model: completely protected animals from morbidity

## Cc1ccnc(NC(=S)NC2CN(c3cccc(C(F)(F)F)c3)C2)c1 [Compound 59]
[1]
  Sfp-PPTase inhibitory activity in words: all activity is lost
[1]; Table 3, HTS assay
  IC50 ± SD: inactive

## Cc1cc(C)nc(NC(=S)N2CCN(c3ccc(Cl)cc3C(F)(F)F)CC2)c1 [Compound 41, 4-(4-Chloro-2-(trifluoromethyl)phenyl)-N-(4,6-dimethylpyridin-2-yl)piperazine-1-carbothioamide Trifluoroacetate]
[6]
  cytotoxicity (HepG2), IC50: inactive

## NC(N)=NCCC[C@H](NC(=O)[C@@H](N)Cc1ccccc1)C(=O)Nc1ccc2ccccc2c1 [PAβN, phenylarginine-β-naphthamide, reference compound] (H-Phe-Arg-βNA)
[7]
  antibacterial activity of the single compound against BW25113: neither compound alone was found to possess antibacterial activity

## Cc1ccnc(N(C)C(=S)N2CCN(c3cccc(C(F)(F)F)c3)CC2)c1 [Compound 19]
[1]; Table 1, HTS assay
  IC50 ± SD: inactive

## Cc1cc(C)nc(N/C(=N/C#N)N2CCN(c3cccc(C(F)(F)F)c3)CC2)c1 [Compound 14]
[1]
  Sfp-PPTase inhibitory activity in words: complete loss of activity
[1]; Table 1, HTS assay
  IC50 ± SD: inactive

## CCCCCCCCCCCCCCCC[N+](C)(C)C [CTAB, cetyltrimethylammonium bromide]
[3]
  MIC: ~2 µg/mL
[4]
  bacterial cell membrane integrity: rapid compromise of bacterial cell integrity

## Cc1cc(C)nc(NC(=C(C#N)C#N)N2CCN(c3cccc(C(F)(F)F)c3)CC2)c1 [Compound 15]
[1]
  Sfp-PPTase inhibitory activity in words: complete loss of activity
[1]; Table 1, HTS assay
  IC50 ± SD: inactive

## Cc1ccnc(NC(=S)N2CCN(c3ccccc3C(F)(F)F)CC2)c1 [Compound 22, N-(4-Methylpyridin-2-yl)-4-(2-(trifluoromethyl)phenyl)piperazine-1-carbothioamide Trifluoroacetate]
[6]
  cytotoxicity (HepG2), IC50: inactive

## Nc1ncnc2c1ncn2[C@@H]1O[C@H](COP(=O)(O)O)[C@@H](OP(=O)(O)O)[C@H]1O [PAP, 3′-phosphoadenosine 5′-monophosphate, reference compound]
[8]
  reversibility of inhibition of Sfp: reversible
[9]
  inhibition of the human PPTase: observed inhibition

## Cc1ccnc(NC(=S)NCCN(C)c2cccc(C(F)(F)F)c2)c1 [Compound 57]
[1]
  Sfp-PPTase inhibitory activity in words: lost all activity
[1]; Table 3, HTS assay
  IC50 ± SD: inactive

## FC(F)(F)c1cccc(N2CCN(C(=S)Nc3ccncc3)CC2)c1 [Compound 6]
[1]; Table 1, HTS assay
  IC50 ± SD: inactive

## Cc1ccnc(NC(=S)NC2CCN(c3cccc(C(F)(F)F)c3)CC2)c1 [Compound 20]
[1]; Table 1, HTS assay
  IC50 ± SD: inactive

## Cc1ccnc(NC(=S)N2CCN(c3cccc(C(F)(F)F)c3)CC2)c1 [Compound 1, N-(4-Methylpyridin-2-yl)-4-(3-(trifluoromethyl)phenyl)piperazine-1-carbothioamide Trifluoroacetate]
[8]
  reversibility of inhibition of Sfp: completely reversible inhibition

## C/N=c1\nc(-c2ccccc2)n(-c2ccccc2)s1 [SCH-202676, reference compound]
[8]
  reversibility of inhibition of Sfp: irreversible inhibitor
[9]
  inhibition of the human PPTase: observed inhibition

## Cc1cc(C)nc(Nc2nnc(N3CCN(c4cccc(C(F)(F)F)c4)CC3)s2)c1 [Compound 16]
[1]; Table 1, HTS assay
  IC50 ± SD: inactive

## Cc1ccnc(NC(=S)N2CCC(Nc3cccc(C(F)(F)F)c3)CC2)c1 [Compound 63, N-(4-Methylpyridin-2-yl)-4-((3-(trifluoromethyl)phenyl)amino)piperidine-1-carbothioamide Trifluoroacetate]
[6]
  cytotoxicity (HepG2), IC50: inactive

## Cc1cccc(NC(=S)N2CCN(c3cccc(C(F)(F)F)c3)CC2)c1 [Compound 5]
[1]; Table 1, HTS assay
  IC50 ± SD: inactive
